The source made the active and inactive calls. No cut-off for these calls is given here.

One series addresses Toll-like receptor 4 (Mus musculus) (UniProt Q9QUK6). The series is described as follows: Agonist activity at TLR4 in mouse RAW blue cells assessed as increase in NF-kappaB activation-mediated SEAP production up to 10 uM measured after 20 hrs by SEAP reporter gene assay.
Settings: not given
For orientation: In a reporter assay the amount or activity of a reporter protein is the signal.
In the case of `CCCCCCCCCCCCCCCC(=O)N[C@H]1[C@@H](OP(=O)([O-])O)O[C@H](CO)[C@@H](OP(=O)([O-])O)[C@@H]1OC(=O)CCCCCCCCCCCCCCC.[Na+].[Na+]`, the Activity result is given as “Not Active”.

Regarding `CCCCCCCCCCCCCC(=O)N[C@H]1[C@@H](OP(=O)(O)O)O[C@H](CO)[C@@H](OP(=O)(O)O)[C@@H]1OC(=O)CCCCCCCCCCCCC`, the Activity entry was “Not Active”.

Take `CCCCCCCCCC(=O)N[C@H]1[C@@H](OP(=O)([O-])O)O[C@H](CO)[C@@H](OP(=O)([O-])O)[C@@H]1OC(=O)CCCCCCCCC.[Na+].[Na+]`: the Activity entry was “Not Active”.

As for `CCCCCCCCCCCC(=O)N[C@H]1[C@@H](OP(=O)([O-])O)O[C@H](CO)[C@@H](OP(=O)([O-])O)[C@@H]1OC(=O)CCCCCCCCCCC.[Na+].[Na+]`, the Activity result is “Not Active”.

For a further series the target is unchanged. The series is described as follows: Antagonist activity at TLR4 in mouse RAW blue cells assessed as inhibition of LPS-induced NF-kappaB activation-mediated SEAP production preincubated for 30 mins followed by LPS addition measured after 16 hrs by NF-kappaB reporter gene assay.
Settings: not given
By IC50 is commonly meant the midpoint of a concentration-inhibition curve. For `CCCCCCCCCCCCCC(=O)N[C@H]1[C@@H](OP(=O)(O)O)O[C@H](CO)[C@@H](OP(=O)(O)O)[C@@H]1OC(=O)CCCCCCCCCCCCC`, the IC50 stood at 7.7 µM.

As to `CCCCCCCCCC(=O)N[C@H]1[C@@H](OP(=O)([O-])O)O[C@H](CO)[C@@H](OP(=O)([O-])O)[C@@H]1OC(=O)CCCCCCCCC.[Na+].[Na+]`, the IC50 was determined as 42 µM.

Regarding `CCCCCCCCCCCC(=O)N[C@H]1[C@@H](OP(=O)([O-])O)O[C@H](CO)[C@@H](OP(=O)([O-])O)[C@@H]1OC(=O)CCCCCCCCCCC.[Na+].[Na+]`, the IC50 turned out to be 1.7 µM.

A further series concerns THP-1. The series is described as follows: Cytotoxicity against human THP1 cells assessed as reduction in cell viability up to 10 uM after 24 hrs in presence of LPS by MTT asssay. The series is classed as cell-based. The note with it: thp-1, 24 h. The gist of the method: (§1)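 THP-1 monocytes in RPMI with 10% heat-inactivated FBS, used at 0.5 × 10^6 cells/mL. Cells exposed to compounds at 0–10 μM, with or without LPS (100 ng/mL), for up to 24 h. Viability read by MTT assay.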
As to `CCCCCCCCCCCCCCCC(=O)N[C@H]1[C@@H](OP(=O)([O-])O)O[C@H](CO)[C@@H](OP(=O)([O-])O)[C@@H]1OC(=O)CCCCCCCCCCCCCCC.[Na+].[Na+]`, the Activity entry is “Non-Toxic”.

Turning to `CCCCCCCCCCCCCC(=O)N[C@H]1[C@@H](OP(=O)(O)O)O[C@H](CO)[C@@H](OP(=O)(O)O)[C@@H]1OC(=O)CCCCCCCCCCCCC`, the Activity result is given as “Non-Toxic”.

As to `CCCCCCCCCC(=O)N[C@H]1[C@@H](OP(=O)([O-])O)O[C@H](CO)[C@@H](OP(=O)([O-])O)[C@@H]1OC(=O)CCCCCCCCC.[Na+].[Na+]`, the Activity entry was “Non-Toxic”.

For `CCCCCCCCCCCC(=O)N[C@H]1[C@@H](OP(=O)([O-])O)O[C@H](CO)[C@@H](OP(=O)([O-])O)[C@@H]1OC(=O)CCCCCCCCCCC.[Na+].[Na+]`, the Activity result is given as “Non-Toxic”.

The next series concerns THP-1. The series is described as follows: Cytotoxicity against human THP1 cells assessed as reduction in cell viability up to 10 uM after 24 hrs in absence of LPS by MTT asssay. The series is classed as cell-based. The note with it: thp-1, 24 h. An outline of the steps: as §1
As to `CCCCCCCCCCCCCCCC(=O)N[C@H]1[C@@H](OP(=O)([O-])O)O[C@H](CO)[C@@H](OP(=O)([O-])O)[C@@H]1OC(=O)CCCCCCCCCCCCCCC.[Na+].[Na+]`, the Activity result was “Non-Toxic”.

On to `CCCCCCCCCCCCCC(=O)N[C@H]1[C@@H](OP(=O)(O)O)O[C@H](CO)[C@@H](OP(=O)(O)O)[C@@H]1OC(=O)CCCCCCCCCCCCC`, for which the Activity result is reported as “Non-Toxic”.

Take `CCCCCCCCCC(=O)N[C@H]1[C@@H](OP(=O)([O-])O)O[C@H](CO)[C@@H](OP(=O)([O-])O)[C@@H]1OC(=O)CCCCCCCCC.[Na+].[Na+]`: the Activity entry was “Non-Toxic”.

Turning to `CCCCCCCCCCCC(=O)N[C@H]1[C@@H](OP(=O)([O-])O)O[C@H](CO)[C@@H](OP(=O)([O-])O)[C@@H]1OC(=O)CCCCCCCCCCC.[Na+].[Na+]`, the Activity result is listed as “Non-Toxic”.

In another series the target is Toll-like receptor 4 (Homo sapiens, UniProt O00206). The series is described as follows: Antagonist activity at human TLR4 expressed in HEK blue cells assessed as inhibition of LPS-induced NF-kappaB activation-mediated SEAP production preincubated for 30 mins followed by LPS addition measured after overnight incubation in absence of light by NF-kappaB reporter gene assay. The series is classed as cell-based.
Sequence of Toll-like receptor 4 (O00206 whole entry): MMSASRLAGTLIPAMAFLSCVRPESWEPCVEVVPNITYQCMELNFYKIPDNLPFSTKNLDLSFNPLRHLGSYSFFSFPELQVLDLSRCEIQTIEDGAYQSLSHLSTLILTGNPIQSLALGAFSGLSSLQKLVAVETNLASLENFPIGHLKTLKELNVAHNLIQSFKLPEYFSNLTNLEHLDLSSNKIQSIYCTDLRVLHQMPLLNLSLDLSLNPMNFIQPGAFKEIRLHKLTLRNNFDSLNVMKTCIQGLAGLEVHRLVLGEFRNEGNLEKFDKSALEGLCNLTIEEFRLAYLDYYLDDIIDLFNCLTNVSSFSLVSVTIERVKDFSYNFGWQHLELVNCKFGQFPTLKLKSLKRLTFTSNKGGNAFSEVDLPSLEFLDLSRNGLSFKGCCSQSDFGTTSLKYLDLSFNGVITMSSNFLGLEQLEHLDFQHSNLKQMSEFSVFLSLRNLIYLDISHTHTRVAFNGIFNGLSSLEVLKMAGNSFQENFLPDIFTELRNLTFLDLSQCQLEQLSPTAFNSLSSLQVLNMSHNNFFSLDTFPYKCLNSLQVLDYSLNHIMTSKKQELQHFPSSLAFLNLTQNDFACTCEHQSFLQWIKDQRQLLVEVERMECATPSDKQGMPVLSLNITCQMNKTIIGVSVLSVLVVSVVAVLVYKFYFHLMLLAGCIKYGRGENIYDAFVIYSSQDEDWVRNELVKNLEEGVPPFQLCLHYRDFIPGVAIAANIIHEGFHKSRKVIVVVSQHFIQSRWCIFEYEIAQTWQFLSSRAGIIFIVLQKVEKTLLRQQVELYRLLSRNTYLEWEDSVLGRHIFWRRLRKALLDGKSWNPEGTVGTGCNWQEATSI
Settings: not given
The gist of the method: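 HEK-Blue hTLR4 cells (stably expressing hTLR4, hMD-2, hCD14 and an NF-κB/AP-1-driven SEAP reporter) seeded at 4 × 10^4/well, incubated overnight at 37 °C. Compound (in water or DMSO–H2O 1:1) added 30 min before 100 ng/mL E. coli O55:B5 LPS, then overnight incubation. Supernatant SEAP read with pNPP, 2–4 h in the dark at room temperature, OD 405 nm. Normalized to LPS alone; four-parameter logistic fit for IC50; ≥3 independent experiments.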
For the compound `CCCCCCCCCCCCCC(=O)N[C@H]1[C@@H](OP(=O)(O)O)O[C@H](CO)[C@@H](OP(=O)(O)O)[C@@H]1OC(=O)CCCCCCCCCCCCC`, the 50% inhibitory concentration (IC50) turned out to be 2000 nM and the inhibition result was “Dose-dependent effect”.

Regarding `CCCCCCCCCC(=O)N[C@H]1[C@@H](OP(=O)([O-])O)O[C@H](CO)[C@@H](OP(=O)([O-])O)[C@@H]1OC(=O)CCCCCCCCC.[Na+].[Na+]`, the IC50 came to 5450 nM and the inhibition entry was “Dose-dependent effect”.

With `CCCCCCCCCCCC(=O)N[C@H]1[C@@H](OP(=O)([O-])O)O[C@H](CO)[C@@H](OP(=O)([O-])O)[C@@H]1OC(=O)CCCCCCCCCCC.[Na+].[Na+]`, the IC50 is 630 nM and the inhibition result was “Dose-dependent effect”.

Tested on in a further series: not listed separately
The series is described as follows: Cytotoxicity against HEK-Blue cells assessed as reduction in cell viability at 10 uM after overnight incubation by MTT assay. The series is classed as cell-based. The note with it: human. The gist of the method:
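MTT viability assay in HEK-Blue hTLR4 cells seeded at 4 × 10^4/well in phenol red-free DMEM and incubated overnight. Cells then treated overnight with the highest compound concentration used in the activity assays (10 μM). MTT (5 mg/mL in PBS) added for 3 h; formazan dissolved in 0.1 N HCl/2-propanol; absorbance 570 nm. Normalized to untreated (PBS) control; mean ± SEM of three independent experiments.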
For `CCCCCCCCCCCCCCCC(=O)N[C@H]1[C@@H](OP(=O)([O-])O)O[C@H](CO)[C@@H](OP(=O)([O-])O)[C@@H]1OC(=O)CCCCCCCCCCCCCCC.[Na+].[Na+]`, the Activity result is “Non-Toxic”.

Take `CCCCCCCCCC(=O)N[C@H]1[C@@H](OP(=O)([O-])O)O[C@H](CO)[C@@H](OP(=O)([O-])O)[C@@H]1OC(=O)CCCCCCCCC.[Na+].[Na+]`: the Activity entry is “Non-Toxic”.

On to `CCCCCCCCCCCC(=O)N[C@H]1[C@@H](OP(=O)([O-])O)O[C@H](CO)[C@@H](OP(=O)([O-])O)[C@@H]1OC(=O)CCCCCCCCCCC.[Na+].[Na+]`, for which the Activity entry is “Non-Toxic”.

A further series deals with Toll-like receptor 4 (Mus musculus) (UniProt Q9QUK6). The series is described as follows: Antagonist activity at TLR4 in mouse RAW blue cells assessed as inhibition of LPS-induced NF-kappaB activation-mediated SEAP production up to 10 uM preincubated for 30 mins followed by LPS addition measured after 16 hrs by NF-kappaB reporter gene assay.
Sequence of Toll-like receptor 4 (Mus musculus) (Q9QUK6 whole entry, looked up): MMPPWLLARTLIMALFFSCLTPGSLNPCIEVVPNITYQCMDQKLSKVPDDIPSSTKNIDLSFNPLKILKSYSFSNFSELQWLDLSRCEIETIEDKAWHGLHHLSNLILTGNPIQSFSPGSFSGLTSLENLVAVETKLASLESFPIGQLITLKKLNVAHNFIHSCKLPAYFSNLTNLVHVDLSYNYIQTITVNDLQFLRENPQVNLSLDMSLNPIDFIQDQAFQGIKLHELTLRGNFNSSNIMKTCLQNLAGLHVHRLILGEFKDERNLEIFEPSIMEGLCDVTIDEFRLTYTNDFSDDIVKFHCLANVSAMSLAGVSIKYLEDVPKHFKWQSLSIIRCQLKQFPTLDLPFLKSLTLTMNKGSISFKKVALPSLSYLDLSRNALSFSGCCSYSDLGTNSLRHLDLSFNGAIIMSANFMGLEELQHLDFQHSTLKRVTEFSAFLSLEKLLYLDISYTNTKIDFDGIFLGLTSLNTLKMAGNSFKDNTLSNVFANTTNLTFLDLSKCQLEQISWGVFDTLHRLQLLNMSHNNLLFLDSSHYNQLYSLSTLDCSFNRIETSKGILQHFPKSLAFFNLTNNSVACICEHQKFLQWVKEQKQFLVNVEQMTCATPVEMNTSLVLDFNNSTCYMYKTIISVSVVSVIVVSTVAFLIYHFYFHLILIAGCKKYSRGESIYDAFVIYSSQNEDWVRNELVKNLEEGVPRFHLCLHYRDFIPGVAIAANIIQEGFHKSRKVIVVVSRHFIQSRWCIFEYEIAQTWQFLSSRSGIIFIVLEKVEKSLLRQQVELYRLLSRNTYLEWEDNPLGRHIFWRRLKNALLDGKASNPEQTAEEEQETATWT
Settings: not given
For `CCCCCCCCCCCCCCCC(=O)N[C@H]1[C@@H](OP(=O)([O-])O)O[C@H](CO)[C@@H](OP(=O)([O-])O)[C@@H]1OC(=O)CCCCCCCCCCCCCCC.[Na+].[Na+]`, the inhibition result was “inactive”.

The values are drawn from ChEMBL document CHEMBL4033792, “Structure-Activity Relationship in Monosaccharide-Based Toll-Like Receptor 4 (TLR4) Antagonists” (J Med Chem, 2018).
